Most compounds without a hit are left out; they make up all but 1.5% or so of the library.
OXTR agonist = activates the human oxytocin receptor; P30559; CHO-OTR cells, Fluo-8 calcium fluorescence; normalized: DMSO 0%, oxytocin 100%; activation, % at 3 µM; hit rate 0.32% among 320,000; AID 2435;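 active means activation above the mean of all tested compounds plus 3 SD, cutoff set per screening run, cut at about 20% in these data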;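 further: peak over basal fluorescence ratio from a 100 s FLIPR kinetic read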
OXTR potentiator = potentiates the human oxytocin receptor response | P30559 | CHO-OTR cells, Fluo-8 calcium fluorescence, potentiator mode; 0% = oxytocin EC15, 100% = EC100 | activation, % at 3 µM | hit rate 0.061% among 320,000 | AID 2445;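 active means activation above that plate's cutoff, the mean activation of tested compounds plus 3 SD, cut at about 6.6% in these data, passing the limit was not always enough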;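 further: 100% uses oxytocin at 75 nM as the full agonist control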
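test system = CHO-OTR cells, human receptor | compound = single-point 3.0 µM | schedule = 6 min compound pre-incubation at room temperature, 100 s kinetic read | signal = Fluo-8 no-wash calcium dye fluorescence, excitation 470-495 nm, emission 515-575 nm | repeats = single well per compound, singlicate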
CHRM4 agonist = CHRM4 agonism in calcium assay. activation, % at 3 µM. CHO-K1 hM4/Gqi5, Fluo-8 calcium fluorescence; vehicle 0%, full acetylcholine response 100%. P08173. hit rate 0.14% among 360,000. AID 624127;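 active means activation above the run mean over all test wells plus 3 SD, cut at about 32% in these data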;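 further: peak over basal fluorescence ratio per well then scaled between controls; 0% = DMSO wells and 100% = acetylcholine at EC100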
Target sequence (P08173 whole entry, looked up): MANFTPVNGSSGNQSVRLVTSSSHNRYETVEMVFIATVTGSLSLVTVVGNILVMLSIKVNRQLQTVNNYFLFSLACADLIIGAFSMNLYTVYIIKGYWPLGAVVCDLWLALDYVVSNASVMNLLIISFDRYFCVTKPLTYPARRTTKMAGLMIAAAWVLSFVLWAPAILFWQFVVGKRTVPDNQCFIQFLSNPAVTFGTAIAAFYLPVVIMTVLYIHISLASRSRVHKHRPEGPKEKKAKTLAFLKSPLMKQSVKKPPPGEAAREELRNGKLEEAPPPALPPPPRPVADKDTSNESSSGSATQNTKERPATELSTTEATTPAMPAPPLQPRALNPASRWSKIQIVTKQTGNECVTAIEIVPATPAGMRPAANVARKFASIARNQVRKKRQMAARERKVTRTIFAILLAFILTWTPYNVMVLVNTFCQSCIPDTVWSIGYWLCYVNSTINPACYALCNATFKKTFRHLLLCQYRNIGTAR
CHRM4 PAM = CHRM4 positive allosteric modulation; AID 624126; activation, % at 3 µM; CHO-K1 hM4/Gqi5, Fluo-8 calcium fluorescence, ACh EC20; 0% = ACh EC20, 100% = maximal ACh; hit rate 0.4% among 360,000; P08173;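 active means activation above its plate's cutoff, the mean activation of sample wells plus 3 SD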
CHRM4 antagonist = CHRM4 antagonism in calcium assay | hit rate 0.73% among 360,000 | AID 624125 | CHO-hM4 cells, ACh EC80, Fluo-8 calcium fluorescence | inhibition, % at 3 µM | P08173;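 active means inhibition above its plate's cutoff, the mean inhibition of sample wells plus 3 SD, cut at about 27% in these data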;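 further: 0% = acetylcholine EC80 with DMSO and 100% = DMSO without agonist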
V1aR counter = counter-screen for oxytocin receptor agonists: human V1a receptor agonists; P37288; CHO-V1R cells, Fluo-8 calcium fluorescence, agonist mode; 0% DMSO, 100% 3 nM vasopressin; activation, % at 3 µM; hit rate 0.25% among 320,000; AID 2797;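 active means activation above the mean activation of all tested compounds plus 3 SD, per screening run, cut at about 20% in these data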;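 further: signal is peak over basal fluorescence ratio across a 100 second FLIPR read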
OXTR agonist cf = confirmation of human oxytocin receptor agonists; shares compounds with OXTR agonist; CHO-OTR cells, Fluo-8 calcium fluorescence, agonist; activation, % at 3 µM; hit rate 20% among 390; AID 434963;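 active means mean activation above about 20% derived from the earlier single-dose screen, limit read from the data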;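 further: peak over minimum fluorescence ratio per well during a 100 second FLIPR read; 0% = DMSO alone and 100% = oxytocin high control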
V1R ag counter 3x = V1R agonism in triplicate, counter-screen for OXTR agonists. hit rate 10% among 390. shares compounds with OXTR agonist. activation, % at 3 µM. CHO-V1R cells, Fluo-8 calcium fluorescence, agonist. AID 434991;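 active means mean activation over triplicate exceeds the hit threshold set in the earlier primary screen, cut at about 20% in these data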;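 further: peak over basal fluorescence ratio within a 100 second read; 0% = DMSO alone and 100% = 3 nM vasopressin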
* = called active by the depositor; nt = no result given.

SMILES	OXTR agonist	OXTR potentiator	CHRM4 agonist	CHRM4 PAM	CHRM4 antagonist	V1aR counter	OXTR agonist cf	V1R ag counter 3x
CC(C)N(CCNCC(O)COc1ccc(C(C)(C)c2ccccc2)cc1)C(C)C (stereo unspecified)	22.6*	-24.0	9.5	-17.1	2.7	16.2	9.6	3.7
CNC[C@H](Cc1ccccc1)NC[C@@H](Cc1cccc2ccccc12)NCCc1ccc(C)cc1	21.2*	-8.6	23.9	-0.9	37.5*	6.6	10.0	9.0
CC(C)(C)c1cc(NC(=O)c2ccc(OC3CCCC3)cc2)no1	-0.8	-10.7	1.0	2.2	-4.0	3.3	nt	nt
COc1ccc(-c2csc(N(CCCN(C)C)C(=O)c3ccccc3Cl)n2)cc1	22.8*	-7.3	8.5	-16.4	19.6	15.4	6.4	3.1
Cc1cc(-c2ccc(S(=O)(=O)N3CCN(c4ccccc4F)CC3)s2)on1	0.4	-11.4	2.9	-11.8	-6.0	1.2	nt	nt
Cc1cc(Cl)ccc1N=c1ssnc1Cl	21.2*	-9.4	12.9	7.2	-14.4	9.9	21.3*	15.6
COc1cccc(C(=O)Nc2ccc(NC(=O)Cc3ccccc3)cc2)c1	23.9*	-5.5	6.6	-4.6	8.4	2.3	-0.2	0.3
CS(=O)(=O)N1CCN(c2ccc(Cl)cc2[N+](=O)[O-])CC1	-0.7	-4.7	1.1	5.9	-2.3	0.8	nt	nt
C/C(=N\OCC(=O)OCC(=O)N(C)c1ccccc1)c1ccc2c(c1)OCO2	-1.1	-5.9	4.5	7.6	-1.5	0.5	nt	nt
Cc1ccc(C(c2ccc(C)c(C)c2)C(O)C2OC(=O)C(O)C2O)cc1C (stereo unspecified)	nt	nt	3.8	4.9	-21.9	nt	nt	nt
CCOc1ccc(NS(=O)(=O)c2ccc(C(=O)N3CCN(c4ncccn4)CC3)cc2)cc1	16.8	-13.5	18.5	-6.0	-6.0	11.4	nt	nt
CC(C)Oc1ccc(C(CCN)C2CCCCC2)cc1 (stereo unspecified)	20.7*	-17.5	19.1	-4.0	4.0	6.4	17.0	7.6
c1ccc(C[C@H]2CN=C(Nc3ccccc3)N2CC2CCCC2)cc1	nt	nt	5.5	-3.0	-8.5	nt	nt	nt
CC(C)(C)c1ccc(C(O)CCCN2CCC(C(O)(c3ccccc3)c3ccccc3)CC2)cc1 (stereo unspecified)	12.0	-9.1	19.9	-11.5	13.6	5.3	nt	nt
O=[N+]([O-])c1ccc(NC(=S)NCc2ccc(F)cc2)cc1	22.3*	-26.8	13.5	-14.3	15.7	14.1	11.9	9.9
Cc1ccc(NS(=O)(=O)c2ccc(C(=O)OCC(=O)N3CCCCC3)cc2)cc1	24.4*	-9.9	14.4	-6.5	-9.1	19.3	18.6	13.5
CCOC(=O)c1ccc(NS(=O)(=O)c2ccc3c(c2)n(C)c(=O)n3C)cc1	29.8*	-23.4	12.1	-6.2	2.9	15.2	3.8	5.1
Cc1cc(OCC(=O)Nc2ccncc2)c(C)cc1Br	20.7*	-10.3	17.3	-2.2	24.1	17.0	11.3	9.6
COCCNc1nc(NCc2ccccc2OC)c2sccc2n1	nt	nt	13.9	-1.0	-16.4	nt	nt	nt
COc1cc2[nH]c(=O)n(C3CCCCC3)c(=O)c2cc1OC	-0.5	-5.9	1.3	-1.7	4.3	-1.0	nt	nt
COc1cc(C(=O)NNC(=O)COc2ccc(Br)cc2)ccc1OCC(=O)N1CCOCC1	nt	nt	0.8	9.0	3.4	nt	nt	nt
COc1ccc(/C(O)=C2/C(=O)C(=O)N(Cc3cccnc3)C2c2ccccn2)cc1 (stereo unspecified)	0.9	6.6	0.4	2.1	4.6	-0.4	nt	nt
COC(=O)c1ccc(COc2cccn3c(N(C)C(=O)CCC4CCCC4)c(C)nc23)cc1	nt	nt	12.0	-15.6	10.8	nt	nt	nt
CN(C)CCCOc1ccc(C(C)(C)c2ccccc2)cc1	19.8*	-12.8	7.0	0.0	19.1	10.0	6.7	0.8
Cc1c2ccccc2nc2c(F)c(NC(C)C)c(F)c(F)c12	20.4*	-5.6	3.3	-6.7	-1.2	10.6	51.4*	66.0*
